Tests used:
[1] = ref Mitrović et al., 2021; cited from earlier work
[2] = Solubility of DK-I-60-3 in lipid mixtures; format: physicochemical
How it was run: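 DSC on bulk and melted-then-solidified Softisan 154 and on Softisan 154–lecithin mixtures, blank or with 1.0% or 1.5% test compound. Crystallinity index = mixture enthalpy / untreated Softisan 154 enthalpy × 100. PLM: melted mixture dropped onto heated slide, covered, solidified quickly at room temperature, imaged at 400× with crossed polarizers and ¼λ plate. Triplicates, mean ± SD.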

## [2H]C([2H])([2H])Oc1ccc(-n2nc3c4ccc(OC([2H])([2H])[2H])cc4[nH]cc-3c2=O)cc1 [DK-I-60-3, 7-methoxy-d3-2-(4-methoxy-d3-phenyl)-2,5-dihydro-3Hpyrazolo[4,3-c]quinolin-3-one]
[1]
  solubility in common organic solvents: very slightly or slightly soluble
  solubility in water and oils commonly used for pharmaceutical formulations: practically insoluble
[2]; Softisan 154 + lecithin (30%) lipid mixture, by DSC and PLM
  saturation solubility of DK-I-60-3 in the lipid mixture: 1.0%
[2]; mixture of solid (Softisan 154) and liquid (medium chain triglycerides) lipid, preliminary studies
  DK-I-60-3 solubilized by the lipid matrix: < 0.5%
